The values that follow come from ChEMBL document CHEMBL1795327, “Novel 4-phenylpiperidine-2,6-dione derivatives. Ligands for α₁-adrenoceptor subtypes” (Eur J Med Chem, 2011).

Activity calls are given as the source filed them. The calls are words filed in the database; no cut-off is given here.

The target in assay [1] is T1, Alpha-1A adrenergic receptor (Homo sapiens, UniProt P35348).
T1 sequence (P35348 whole entry): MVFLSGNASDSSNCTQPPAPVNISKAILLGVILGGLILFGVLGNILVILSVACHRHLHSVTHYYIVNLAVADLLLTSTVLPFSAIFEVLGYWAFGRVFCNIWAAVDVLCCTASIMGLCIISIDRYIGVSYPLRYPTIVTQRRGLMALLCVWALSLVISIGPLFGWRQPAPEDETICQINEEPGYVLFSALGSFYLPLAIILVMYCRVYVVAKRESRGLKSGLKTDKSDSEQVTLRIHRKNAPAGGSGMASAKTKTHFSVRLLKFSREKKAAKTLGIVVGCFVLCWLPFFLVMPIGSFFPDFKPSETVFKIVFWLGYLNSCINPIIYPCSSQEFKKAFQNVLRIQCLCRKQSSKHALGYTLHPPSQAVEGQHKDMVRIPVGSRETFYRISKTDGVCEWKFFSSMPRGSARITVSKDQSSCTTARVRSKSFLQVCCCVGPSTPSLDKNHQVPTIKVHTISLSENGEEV
The assay is described as follows: Displacement of [125I]BE-2254 from human adrenergic alpha1A receptor expressed in HEK293 cells. Type of assay: cell-based. Put shortly: (§1)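 Membranes came from HEK293 cells stably expressing human α1A-, α1B- or α1D-AR, selected with geneticin. Cells were washed in PBS pH 7.6, homogenized, and spun at 30,000 × g for 10 min. The radioligand was [125I]BE 2254. Affinities are pKi, given as mean ± SE of three experiments run in duplicate.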

The target of assay [2] is T2, Alpha-1B adrenergic receptor (Homo sapiens, UniProt P35368).
T2 sequence (P35368 whole entry): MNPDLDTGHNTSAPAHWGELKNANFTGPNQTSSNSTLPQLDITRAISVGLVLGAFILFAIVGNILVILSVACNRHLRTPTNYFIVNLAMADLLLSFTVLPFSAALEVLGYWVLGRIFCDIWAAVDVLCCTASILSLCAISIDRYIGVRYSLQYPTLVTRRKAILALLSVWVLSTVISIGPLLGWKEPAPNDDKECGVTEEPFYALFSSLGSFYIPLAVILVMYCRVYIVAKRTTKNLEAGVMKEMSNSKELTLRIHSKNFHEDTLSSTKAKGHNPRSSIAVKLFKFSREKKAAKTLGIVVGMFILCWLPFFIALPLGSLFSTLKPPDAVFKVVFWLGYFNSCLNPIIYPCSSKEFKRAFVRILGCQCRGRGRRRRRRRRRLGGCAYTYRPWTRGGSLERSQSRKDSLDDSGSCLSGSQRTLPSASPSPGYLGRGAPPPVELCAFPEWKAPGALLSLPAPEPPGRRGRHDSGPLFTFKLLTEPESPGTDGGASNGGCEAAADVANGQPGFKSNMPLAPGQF
The experiment in a line: Displacement of [125I]BE-2254 from human adrenergic Alpha-1B receptor expressed in HEK293 cells. Type of assay: cell-based. Put shortly: as §1

Assay [3] concerns the target T3, Alpha-1D adrenergic receptor (Homo sapiens, UniProt P25100).
T3 sequence (P25100 whole entry): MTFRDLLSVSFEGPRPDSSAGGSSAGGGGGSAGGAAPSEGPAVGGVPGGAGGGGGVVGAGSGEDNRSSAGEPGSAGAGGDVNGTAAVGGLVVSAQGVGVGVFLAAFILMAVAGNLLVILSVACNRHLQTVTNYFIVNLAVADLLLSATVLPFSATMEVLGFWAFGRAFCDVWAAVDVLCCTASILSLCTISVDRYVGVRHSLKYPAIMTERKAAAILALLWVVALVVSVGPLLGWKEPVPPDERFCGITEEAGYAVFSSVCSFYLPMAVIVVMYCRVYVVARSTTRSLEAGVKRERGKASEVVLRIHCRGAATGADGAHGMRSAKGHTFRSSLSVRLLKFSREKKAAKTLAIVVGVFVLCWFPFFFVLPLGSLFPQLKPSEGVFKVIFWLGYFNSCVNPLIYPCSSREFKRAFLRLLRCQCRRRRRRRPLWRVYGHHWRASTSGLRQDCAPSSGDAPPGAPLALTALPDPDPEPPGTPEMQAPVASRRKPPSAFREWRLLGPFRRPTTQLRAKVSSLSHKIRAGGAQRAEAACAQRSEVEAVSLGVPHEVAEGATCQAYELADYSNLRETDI
The assay is described as follows: Displacement of [125I]BE-2254 from human adrenergic Alpha-1D receptor expressed in HEK293 cells. Format: cell-based. In a few lines: as §1

Assay [4] has as its target T1, Alpha-1A adrenergic receptor. The assay is described as follows: Antagonist activity at human adrenergic alpha1A receptor expressed in HEK293 cells assessed as inhibition of norepinephrine-induced [3H]inositol phosphate hydrolysis by scintillation counting. Type of assay: functional, cell-based. Put shortly: (§2)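 HEK293 cells stably transfected with human α1A-, α1B- or α1D-AR cDNA were prelabelled with myo-[3H]inositol, then given Krebs Ringer bicarbonate buffer with LiCl. Cells were incubated 60 min with or without NE and graded compound concentrations. The reaction was stopped with 20 mM formic acid. [3H]InsPs were isolated by anion exchange and counted by scintillation. Values (±SE) came from concentration-response inhibition curves.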

Assay [5] has as its target T2, Alpha-1B adrenergic receptor. The experiment in a line: Antagonist activity against human cloned adrenergic Alpha-1B receptor expressed in HEK293 cells assessed as inhibition of norepinephrine-induced [3H]inositol phosphate hydrolysis by scintillation counting. Format: functional, cell-based. Put shortly: as §2
The target of assay [6] is T3, Alpha-1D adrenergic receptor. The experiment in a line: Antagonist activity against human cloned adrenergic Alpha-1D receptor expressed in HEK293 cells assessed as inhibition of norepinephrine-induced [3H]inositol phosphate hydrolysis by scintillation counting. Type of assay: functional, cell-based. In a few lines: as §2
Assay [7] addresses T4, Alpha-1A adrenergic receptor (Homo sapiens) (UniProt P35348).
T4 sequence (whole entry): T1 sequence (P35348 whole entry)
The experiment in a line: Antagonist activity at human adrenergic alpha1A receptor expressed in HEK293 cells assessed as [3H]inositol phosphate formation at 10 uM by scintillation counting. Type of assay: functional, cell-based. In a few lines: (§3)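 Stably transfected HEK293 cells expressing human α1A-, α1B- or α1D-AR were labelled with myo-[3H]inositol and moved to Krebs Ringer bicarbonate buffer containing LiCl. They were incubated 60 min with or without NE, in the presence or absence of test compound. After a formic acid stop and sonication, [3H]InsPs were separated by anion-exchange chromatography and counted by scintillation.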

For assay [8], the target named is T5, Alpha-1B adrenergic receptor (Homo sapiens) (UniProt P35368).
T5 sequence (whole entry): T2 sequence (P35368 whole entry)
The assay is described as follows: Antagonist activity at human adrenergic Alpha-1B receptor expressed in HEK293 cells assessed as [3H]inositol phosphate formation at 10 uM by scintillation counting. Type of assay: functional, cell-based. In a few lines: as §3

Assay [9] concerns the target T6, Alpha-1D adrenergic receptor (Homo sapiens) (UniProt P25100).
T6 sequence (whole entry): T3 sequence (P25100 whole entry)
The experiment in a line: Antagonist activity at human adrenergic Alpha-1D receptor expressed in HEK293 cells assessed as [3H]inositol phosphate formation at 10 uM by scintillation counting. Format: functional, cell-based. In a few lines: as §3

For assay [10], the target named is T2, Alpha-1B adrenergic receptor. The experiment in a line: Binding affinity to adrenergic Alpha-1B receptor. Put shortly: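 Human α1B-adrenoceptor stably expressed in HEK293 cells, transfected with a pRSVICAT vector and selected with geneticin. Membranes were prepared by scraping cells, homogenizing them and centrifuging at 30,000 × g for 10 min. Values are pKi, mean ± SE of three experiments run in duplicate.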

For `COc1ccccc1N1CCN(CCCCN2C(=O)CC(c3ccccc3)CC2=O)CC1`, the Ki in assay [1] was 1.82 nM; in [2] it was 24 nM; in assay [3], 15.8 nM; in assay [4] it was 2.51 nM; in assay [5], 3.98 nM; in assay [6], 2 nM. Moreover, the result in [7], in assay [8] and in assay [9] was inactive.
On to `O=C1CC(c2ccccc2)CC(=O)N1CCCN1CCN(c2ccccc2Cl)CC1`, for which the Ki in assay [1] was 47.9 nM; in assay [2], 112 nM; in [3], 43.7 nM.
With `COc1ccccc1N1CCN(CCCN2C(=O)CC(C)(c3ccccc3)CC2=O)CC1`, the figures for the Ki in assay [1], in assay [2] and in assay [3] were 10.2 nM, 129 nM and 51.3 nM, respectively.
The corresponding values for `COc1ccc(Cl)cc1N1CCN(CCCN2C(=O)CC(C)(c3ccccc3)CC2=O)CC1` are 34.7 nM, 195 nM and 97.7 nM.
Take `COc1ccccc1N1CCN(CCCCCN2C(=O)CC(c3ccccc3)CC2=O)CC1`: the values for the Ki in [1], in assay [2] and in assay [3] were 21.9 nM, 97.7 nM and 30.9 nM, respectively.
With `COc1ccc(Cl)cc1N1CCN(CCCCN2C(=O)CC(C)(c3ccccc3)CC2=O)CC1`, the Ki in assay [1] is 95.5 nM; in assay [2], 151 nM; in [3] it was 77.6 nM.
As for `COc1ccccc1N1CCN(CCCCN2C(=O)CC(C)(c3ccccc3)CC2=O)CC1`, the Ki in [1] is 22.4 nM; in [2] it was 56.2 nM; in assay [3] it was 14.5 nM; in [4] it was 31.6 nM; in assay [5], 7.94 nM; in assay [6], 0.501 nM. Moreover, the result in [7], in assay [8] and in assay [9] was inactive.
Compound `COc1ccccc1N1CCN(CCn2c(=O)[nH]c3c([nH]c4ccccc43)c2=O)CC1` displayed a pKi in [1] (hek293) of 9.57.
For the compound `COc1ccccc1N1CCN(CCN2C(=O)CC3(CCc4ccccc43)CC2=O)CC1`, the Ki was 3390 nM in assay [1], 5010 nM in assay [2] and 912 nM in [3].
Consider `O=C1CC(c2ccc(Cl)cc2)CC(=O)N1CCCN1CCN(c2ccccc2Cl)CC1`, for which the Ki in assay [1] is 49 nM; in assay [2], 135 nM; in assay [3], 63.1 nM.
The corresponding values for `O=C1CC(c2ccccc2)CC(=O)N1CCN1CCN(c2ccccc2Cl)CC1` are 3240 nM, 2240 nM and 631 nM.
`COc1ccccc1N1CCN(CCCCN2C(=O)CC3(CCc4ccccc43)CC2=O)CC1`: the Ki in assay [1] is 9.77 nM; in assay [2], 72.4 nM; in assay [3] it was 16.2 nM; in assay [4] it was 10 nM; in assay [5], 20 nM; in assay [6], 5.01 nM. The outcome in assay [7], in assay [8] and in [9] was inactive.
On to `COc1ccccc1N1CCN(CCCN2C(=O)CC(c3ccccc3)CC2=O)CC1`, for which the values for the Ki in assay [1], in [2] and in [3] were 46.8 nM, 112 nM and 45.7 nM, respectively.
The corresponding values for `COc1ccc(Cl)cc1N1CCN(CCCCN2C(=O)CC(c3ccccc3)CC2=O)CC1` are 36.3 nM, 107 nM and 38.9 nM.
The corresponding values for `COc1ccccc1N1CCN(CCCN2C(=O)CC(c3ccc([N+](=O)[O-])cc3)CC2=O)CC1` are 14.1 nM, 129 nM and 67.6 nM.
For the compound `COc1ccccc1N1CCN(CCCCN2C(=O)CC(c3ccc(Cl)cc3)CC2=O)CC1`, the Ki in [1] is 67.6 nM; in [2], 245 nM; in assay [3], 72.4 nM.
Take `O=C1CC(c2ccc(Cl)cc2)CC(=O)N1CCN1CCN(c2ccccc2Cl)CC1`: the Ki in assay [1] was 6920 nM; in assay [2] it was 10000 nM; in [3], 1510 nM.
`COc1ccccc1N1CCN(CCN2C(=O)CC3(CCCC3)CC2=O)CC1` had a Ki in assay [10] of 50.1 nM.
On to `COc1ccccc1N1CCN(CCCN2C(=O)CC3(CCc4ccccc43)CC2=O)CC1`, for which the Ki in [1] was 63.1 nM; in [2], 234 nM; in [3], 75.9 nM.
Take `O=C1CC(c2ccccc2)CC(=O)N1CCCCN1CCN(c2ccccc2Cl)CC1`: the Ki in assay [1] is 15.8 nM; in [2], 30.2 nM; in assay [3], 33.9 nM.
As for `COc1ccccc1N1CCN(CCCCN2C(=O)CC(c3ccc([N+](=O)[O-])cc3)CC2=O)CC1`, the Ki in [1] is 20.9 nM; in [2], 209 nM; in assay [3], 53.7 nM.
The corresponding values for `COc1ccccc1N1CCN(CCN2C(=O)CC(c3ccc(Cl)cc3)CC2=O)CC1` are 1700 nM, 112 nM and 692 nM.
As to `COc1ccc(Cl)cc1N1CCN(CCCN2C(=O)CC(c3ccccc3)CC2=O)CC1`, the values for the inhibitory constant (Ki) in assay [1], in assay [2] and in [3] were 191 nM, 331 nM and 389 nM, respectively.
For the compound `COc1ccccc1N1CCN(CCCN2C(=O)CC(c3ccc(Cl)cc3)CC2=O)CC1`, the Ki in assay [1] is 28.2 nM; in [2] it was 126 nM; in assay [3], 69.2 nM.
The compound `CC(C)(C)c1ccc(N2CCN(CCn3c(=O)[nH]c4c([nH]c5ccccc54)c3=O)CC2)cc1` showed a pKi in assay [3] (hek293) of 7.7.
As to `COc1ccccc1N1CCN(CCN2C(=O)CC(c3ccccc3)CC2=O)CC1`, the values for the Ki in [1], in assay [2] and in assay [3] were 3470 nM, 7410 nM and 1320 nM, respectively.
